The results in this text go back to ChEMBL document CHEMBL1149778, “Synthesis of some novel 2,4-disubstituted thiazoles as possible antimicrobial agents” (2008).

≈ marks a conversion by molar mass, not a printed value. Some results are limits rather than exact numbers.

The subject of experiment [1] is Pseudomonas aeruginosa. As to the kind of experiment: Antibacterial activity against Pseudomonas aeruginosa ATTC 27853 after 16 to 18 hrs by serial plate dilution method. Type of experiment: functional. As to conditions: ATCC27853. The essentials:
(§1)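 MIC by broth serial dilution: compound serially diluted in Mueller-Hinton broth, tubes adjusted to […] with phosphate buffer. Standardized bacterial suspension inoculated, incubated 16-18 h at 37 °C. MIC read as the lowest concentration with no visible growth.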

Experiment [2] relates to Trichophyton mentagrophytes. Description: Antifungal activity against Trichophyton mentagrophytes assessed as zone of inhibition by serial plate dilution method. Type of experiment: functional. An outline of the steps:
(§2)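 Sabouraud agar (peptone, D-glucose, agar; pH 5.7), 20 ml per dish, lawned with a saline spore suspension from a loopful of fungus. Excess decanted, plates dried 1 h at 37 °C. Wells punched and compounds in DMSO added, DMSO as control. Triplicate plates, 37 °C for 3-4 days; inhibition-zone diameter measured.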

In experiment [3] the test system is Aspergillus flavus. Description: Antifungal activity against Aspergillus flavus NCIM No.524 assessed as zone of inhibition by serial plate dilution method. Type of experiment: functional. The essentials:
as §2

Experiment [4] deals with Pseudomonas aeruginosa. Description: Antibacterial activity against Pseudomonas aeruginosa ATTC 27853 assessed as zone of inhibition after 16 to 18 hrs by serial plate dilution method. Type of experiment: functional, ATCC27853. An outline of the steps: (§3)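 Agar well diffusion: 20 ml agar per dish seeded with bacterial suspension, excess decanted, dishes held 1 h at 37 °C. Wells punched, compounds in DMSO added at their MIC levels, DMSO wells as control. Zone of inhibition measured.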

For experiment [5], the system named is Escherichia coli. As to the kind of experiment: Antibacterial activity against Escherichia coli ATTC 25922 after 16 to 18 hrs by serial plate dilution method. It is filed as functional. The following applies: ATCC25922. An outline of the steps: as §1
Experiment [6] deals with Staphylococcus aureus. As to the kind of experiment: Antibacterial activity against Staphylococcus aureus ATTC 25923 assessed as zone of inhibition after 16 to 18 hrs by serial plate dilution method. It is filed as functional. The essentials: as §3
Experiment [7] has as its system Aspergillus fumigatus. Description: Antifungal activity against Aspergillus fumigatus NCIM No.902 assessed as zone of inhibition by serial plate dilution method. Type of experiment: functional. An outline of the steps: as §2
Experiment [8] deals with Bacillus subtilis. As to the kind of experiment: Antibacterial activity against Bacillus subtilis assessed as zone of inhibition after 16 to 18 hrs by serial plate dilution method. Type of experiment: functional. An outline of the steps:
as §3

Experiment [9] relates to Talaromyces marneffei. As to the kind of experiment: Antifungal activity against Penicillium marneffei assessed as zone of inhibition by serial plate dilution method. Type of experiment: functional. An outline of the steps: as §2
The test system of experiment [10] is Escherichia coli. Description: Antibacterial activity against Escherichia coli ATTC 25922 assessed as zone of inhibition after 16 to 18 hrs by serial plate dilution method. Type of experiment: functional, ATCC25922. An outline of the steps:
as §3

The subject of experiment [11] is Talaromyces marneffei. As to the kind of experiment: Antifungal activity against Penicillium marneffei by serial plate dilution method. It is filed as functional.
For experiment [12], the system named is Staphylococcus aureus. As to the kind of experiment: Antibacterial activity against Staphylococcus aureus ATTC 25923 after 16 to 18 hrs by serial plate dilution method. Type of experiment: functional. The essentials:
as §1

In experiment [13] the test system is Aspergillus fumigatus. As to the kind of experiment: Antifungal activity against Aspergillus fumigatus NCIM No.902 by serial plate dilution method. Type of experiment: functional.
For experiment [14], the system named is Bacillus subtilis. Description: Antibacterial activity against Bacillus subtilis after 16 to 18 hrs by serial plate dilution method. Type of experiment: functional. An outline of the steps: as §1
The test system of experiment [15] is Trichophyton mentagrophytes. Description: Antifungal activity against Trichophyton mentagrophytes by serial plate dilution method. It is filed as functional.
The subject of experiment [16] is Aspergillus flavus. As to the kind of experiment: Antifungal activity against Aspergillus flavus NCIM No.524 by serial plate dilution method. It is filed as functional.

Regarding `Cc1cc(C)nc(SCc2csc(-c3cc(Cl)cc(Cl)c3Cl)n2)n1`, the MIC with Pseudomonas aeruginosa [1] was found to be 6.25 µg/mL (≈ 15 µM); with Escherichia coli [5], 6.25 µg/mL (≈ 15 µM); with Talaromyces marneffei [11], 6.25 µg/mL (≈ 15 µM); in the experiment on Staphylococcus aureus [12], 6.25 µg/mL (≈ 15 µM); with Aspergillus fumigatus [13], 25 µg/mL (≈ 60 µM); in the experiment on Bacillus subtilis [14] it was 6.25 µg/mL (≈ 15 µM). In addition, the MIC came out at 25 µg/mL (≈ 60 µM) in experiment [15] and 6.25 µg/mL (≈ 15 µM) against Aspergillus flavus [16]. Moreover, the “inhibition zone (IZ)” value is less than 10 mm in experiment [2]; 16 mm with Aspergillus flavus [3]; 16 mm in the experiment on Pseudomonas aeruginosa [4]; 16 mm in the experiment on Staphylococcus aureus [6]; less than 10 mm in the experiment on Aspergillus fumigatus [7]; 16 mm in the experiment on Bacillus subtilis [8]. The “inhibition zone (IZ)” value in the experiment on Talaromyces marneffei [9] and in the experiment with Escherichia coli [10] was 16 mm in each case.

With `CN1CCN(Cc2csc(-c3cc(Cl)cc(Cl)c3Cl)n2)CC1`, the MIC with Pseudomonas aeruginosa [1] amounted to 6.25 µg/mL (≈ 16.6 µM); against Escherichia coli [5] it was 6.25 µg/mL (≈ 16.6 µM); in the experiment on Talaromyces marneffei [11], 25 µg/mL (≈ 66.4 µM); in the experiment on Staphylococcus aureus [12] it was 6.25 µg/mL (≈ 16.6 µM); against Aspergillus fumigatus [13], 6.25 µg/mL (≈ 16.6 µM); in the experiment with Bacillus subtilis [14], 6.25 µg/mL (≈ 16.6 µM). The MIC in experiment [15] stood at 6.25 µg/mL (≈ 16.6 µM); in the experiment on Aspergillus flavus [16], 25 µg/mL (≈ 66.4 µM). For the same compound, the “inhibition zone (IZ)” value in [2] is recorded as 16 mm; in the experiment with Aspergillus flavus [3], less than 10 mm; in the experiment on Pseudomonas aeruginosa [4], 16 mm; with Staphylococcus aureus [6], 16 mm; in the experiment with Aspergillus fumigatus [7], 16 mm; in the experiment with Bacillus subtilis [8] it was 16 mm. Also, the “inhibition zone (IZ)” value is given as less than 10 mm with Talaromyces marneffei [9] and 16 mm with Escherichia coli [10].

With `NC(=O)c1cc(-c2csc(-c3cc(Cl)cc(Cl)c3Cl)n2)ccc1O`, the MIC came out at 6.25 µg/mL (≈ 15.6 µM) against Pseudomonas aeruginosa [1]; 6.25 µg/mL (≈ 15.6 µM) in the experiment with Escherichia coli [5]; 6.25 µg/mL (≈ 15.6 µM) in the experiment with Talaromyces marneffei [11]; 6.25 µg/mL (≈ 15.6 µM) against Staphylococcus aureus [12]; 25 µg/mL (≈ 62.5 µM) in the experiment on Aspergillus fumigatus [13]; 6.25 µg/mL (≈ 15.6 µM) with Bacillus subtilis [14]. Moreover, the minimum inhibitory concentration (MIC) in experiment [15] stood at 25 µg/mL (≈ 62.5 µM); against Aspergillus flavus [16], 6.25 µg/mL (≈ 15.6 µM). The “inhibition zone (IZ)” value in experiment [2] was less than 10 mm; with Aspergillus flavus [3], 16 mm; with Pseudomonas aeruginosa [4], 16 mm; with Staphylococcus aureus [6] it was 16 mm; in the experiment on Aspergillus fumigatus [7], less than 10 mm; with Bacillus subtilis [8], 16 mm. Also, the “inhibition zone (IZ)” value in the experiment on Talaromyces marneffei [9] and in the experiment with Escherichia coli [10] was 16 mm each time.

Regarding `O=[N+]([O-])c1ccc(-c2csc(-c3cc(Cl)cc(Cl)c3Cl)n2)cc1`, the MIC in the experiment with Pseudomonas aeruginosa [1] is 6.25 µg/mL (≈ 16.2 µM); in the experiment on Escherichia coli [5], 6.25 µg/mL (≈ 16.2 µM); against Talaromyces marneffei [11], 25 µg/mL (≈ 64.8 µM); in the experiment on Staphylococcus aureus [12], 12.5 µg/mL (≈ 32.4 µM); in the experiment with Aspergillus fumigatus [13] it was 12.5 µg/mL (≈ 32.4 µM); in the experiment on Bacillus subtilis [14] it was 25 µg/mL (≈ 64.8 µM). Besides, the minimal inhibitory concentration (MIC) was 25 µg/mL (≈ 64.8 µM) in experiment [15] and 12.5 µg/mL (≈ 32.4 µM) against Aspergillus flavus [16]. Also, the “inhibition zone (IZ)” value in experiment [2] is less than 10 mm; with Aspergillus flavus [3] it was 11 mm; in the experiment with Pseudomonas aeruginosa [4], 16 mm; in the experiment on Staphylococcus aureus [6] it was 11 mm; with Aspergillus fumigatus [7], 11 mm; with Bacillus subtilis [8], less than 10 mm. The “inhibition zone (IZ)” value is listed as less than 10 mm in the experiment on Talaromyces marneffei [9] and 16 mm with Escherichia coli [10].

Take `CSc1ccc(-c2csc(N/N=C/c3cc(Cl)cc(Cl)c3Cl)n2)cc1`: the MIC in the experiment on Pseudomonas aeruginosa [1] was found to be 6.25 µg/mL (≈ 14.6 µM); in the experiment with Escherichia coli [5], 6.25 µg/mL (≈ 14.6 µM); in the experiment on Talaromyces marneffei [11] it was 25 µg/mL (≈ 58.3 µM); in the experiment with Staphylococcus aureus [12], 6.25 µg/mL (≈ 14.6 µM); with Aspergillus fumigatus [13] it was 6.25 µg/mL (≈ 14.6 µM); in the experiment on Bacillus subtilis [14] it was 6.25 µg/mL (≈ 14.6 µM). Besides, the figures for the MIC (in experiment [15]; with Aspergillus flavus [16]) were 6.25 µg/mL (≈ 14.6 µM) and 25 µg/mL (≈ 58.3 µM), respectively. Besides, the “inhibition zone (IZ)” value was 16 mm in experiment [2]; less than 10 mm in the experiment on Aspergillus flavus [3]; 16 mm in the experiment on Pseudomonas aeruginosa [4]; 16 mm in the experiment on Staphylococcus aureus [6]; 16 mm in the experiment with Aspergillus fumigatus [7]; 16 mm in the experiment on Bacillus subtilis [8]. Besides, the figures for the “inhibition zone (IZ)” value in the experiment with Talaromyces marneffei [9] and in the experiment with Escherichia coli [10] were less than 10 mm and 16 mm, respectively.

As for `Clc1ccc(-c2csc(N/N=C/c3cc(Cl)cc(Cl)c3Cl)n2)cc1`, the minimal inhibitory concentration (MIC) in the experiment with Pseudomonas aeruginosa [1] stood at 25 µg/mL (≈ 59.9 µM); against Escherichia coli [5], 12.5 µg/mL (≈ 30 µM); with Talaromyces marneffei [11], 12.5 µg/mL (≈ 30 µM); against Staphylococcus aureus [12], 25 µg/mL (≈ 59.9 µM); in the experiment with Aspergillus fumigatus [13] it was 12.5 µg/mL (≈ 30 µM); in the experiment with Bacillus subtilis [14] it was 25 µg/mL (≈ 59.9 µM). For the same compound, the MIC (in experiment [15]; in the experiment on Aspergillus flavus [16]) was 12.5 µg/mL (≈ 30 µM) each time. Also, the “inhibition zone (IZ)” value is 11 mm in experiment [2]; 11 mm with Aspergillus flavus [3]; less than 10 mm with Pseudomonas aeruginosa [4]; less than 10 mm in the experiment with Staphylococcus aureus [6]; 11 mm with Aspergillus fumigatus [7]; less than 10 mm in the experiment on Bacillus subtilis [8]. In addition, the “inhibition zone (IZ)” value with Talaromyces marneffei [9] and in the experiment with Escherichia coli [10] was 11 mm throughout.

With `Clc1cc(Cl)c(Cl)c(-c2nc(-c3ccc(-c4ccccc4)cc3)cs2)c1`, the MIC against Pseudomonas aeruginosa [1] came out at 12.5 µg/mL (≈ 30 µM); in the experiment with Escherichia coli [5], 25 µg/mL (≈ 60 µM); against Talaromyces marneffei [11], 6.25 µg/mL (≈ 15 µM); against Staphylococcus aureus [12], 12.5 µg/mL (≈ 30 µM); in the experiment with Aspergillus fumigatus [13], 6.25 µg/mL (≈ 15 µM); against Bacillus subtilis [14], 12.5 µg/mL (≈ 30 µM). Moreover, the MIC (in experiment [15]; against Aspergillus flavus [16]) was 6.25 µg/mL (≈ 15 µM) throughout. Besides, the “inhibition zone (IZ)” value in experiment [2] is on record as 16 mm; in the experiment with Aspergillus flavus [3], 16 mm; in the experiment with Pseudomonas aeruginosa [4] it was 11 mm; with Staphylococcus aureus [6] it was 11 mm; with Aspergillus fumigatus [7], 16 mm; in the experiment on Bacillus subtilis [8] it was 11 mm. Further, the “inhibition zone (IZ)” value in the experiment on Talaromyces marneffei [9] is listed as 16 mm; in the experiment on Escherichia coli [10], less than 10 mm.

Take `Clc1cc(Cl)c(Cl)c(-c2nc(CN3CCOCC3)cs2)c1`: the MIC against Pseudomonas aeruginosa [1] was 25 µg/mL (≈ 68.7 µM); against Escherichia coli [5], 12.5 µg/mL (≈ 34.4 µM); with Talaromyces marneffei [11] it was 12.5 µg/mL (≈ 34.4 µM); with Staphylococcus aureus [12] it was 12.5 µg/mL (≈ 34.4 µM); with Aspergillus fumigatus [13], 25 µg/mL (≈ 68.7 µM); against Bacillus subtilis [14], 12.5 µg/mL (≈ 34.4 µM). The MIC (in [15]; in the experiment on Aspergillus flavus [16]) was 25 µg/mL (≈ 68.7 µM) each time. The “inhibition zone (IZ)” value in [2] is reported as less than 10 mm; with Aspergillus flavus [3] it was less than 10 mm; with Pseudomonas aeruginosa [4] it was less than 10 mm; with Staphylococcus aureus [6] it was 11 mm; in the experiment on Aspergillus fumigatus [7], less than 10 mm; in the experiment with Bacillus subtilis [8], 11 mm. Moreover, the “inhibition zone (IZ)” value in the experiment on Talaromyces marneffei [9] and in the experiment with Escherichia coli [10] was 11 mm in each case.

One may read the MIC as the lowest concentration that inhibits growth of the organism. A high value points to weaker potency.
